According to ChEMBL document CHEMBL5653622 (Oncotarget, 2016):
Active and inactive are the calls of the source. The calls are words filed in the database; no cut-off is given here.

Legend:
[1] = target: MAP/microtubule affinity-regulating kinase 3 (Homo sapiens, UniProt P27448); test: Inhibition of human MARK3 at 10 uM in presence of ATP by radiometric kinase assay relative to control
[2] = target: Dual specificity tyrosine-phosphorylation-regulated kinase 1A (Homo sapiens) (UniProt Q13627); test: Inhibition of human DYRK1A assessed as remaining activity at 10 uM in presence of ATP by radiometric kinase assay relative to control
[3] = target: Casein kinase 2 (Homo sapiens) (UniProt P67870+P68400+P19784+Q8NEV1); test: Inhibition of human CK2 assessed as remaining activity at 10 uM in presence of ATP by radiometric kinase assay relative to control; format: protein assay
[4] = target: SRSF protein kinase 1 (Homo sapiens) (UniProt Q96SB4); test: Inhibition of human SRPK1 assessed as remaining activity at 10 uM in presence of ATP by radiometric kinase assay relative to control
[5] = target: Homeodomain-interacting protein kinase 1 (Homo sapiens) (UniProt Q86Z02); test: Inhibition of human HIPK1 assessed as remaining activity at 10 uM in presence of ATP by radiometric kinase assay relative to control
[6] = Toxicity in CRTac:Ncr-Fox1 mouse xenografted with human HT-29 cells assessed as body weight at 12.5 mg/kg, po administered for 16 days in presence of gemcitabine relative to control; format: organism-based; details: in vivo, 384 h, time 16 day
Mus musculus [7] = test: In vivo inhibition of CHK1 in CRTac:Ncr-Fox1 mouse xenografted with human HT-29 cells assessed as reduction of phosphorylation of CDK1 on Y15 at 100 mg/kg, po administered for 24 hrs by Western blotting analysis; format: functional, organism-based
Outline: (§1)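 HT29 s.c. xenografts in female athymic nude mice. Single gemcitabine dose 100mg/kg i.v. on day 0, then one inhibitor dose 50 or 100mg/kg p.o. (DPTW vehicle) 24h later. Tumors taken 24h after the last dose, western blotted, and signals quantified by normalizing to GAPDH.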

[8] = target: Mitogen-activated protein kinase kinase kinase 1 (Homo sapiens) (UniProt Q13233); test: Inhibition of human MEKK1 assessed as remaining activity at 10 uM in presence of ATP by radiometric kinase assay relative to control
[9] = Cmax in BALB/C mouse spleen at 10 mg/kg, po by LC/MS-MS analysis; format: ADME, organism-based
Outline: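 Female BALB/c mice received a single 10mg/kg bolus i.v. or p.o. Plasma (and spleen homogenate) extracted with methanol containing internal standards. Concentrations were measured by LC/MS-MS and PK parameters calculated with modelling software.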

[10] = Tmax in BALB/C mouse plasma at 10 mg/kg, iv by LC/MS-MS analysis; format: ADME, organism-based
[11] = target: Serine/threonine-protein kinase pim-1 (Homo sapiens) (UniProt P11309); test: Inhibition of human PIM1 assessed as remaining activity at 10 uM in presence of ATP by radiometric kinase assay relative to control
[12] = Toxicity in Emu-Myc driven transgenic mouse transplant model of B-cell lymphoma assessed as reduction in weight of lung at 150 mg/kg, po administered for 9 days; format: organism-based; details: in vivo, 216 h, time 9 day
[13] = target: MAP kinase-activated protein kinase 2 (Homo sapiens) (UniProt P49137); test: Inhibition of human MAPKAP-K2 assessed as remaining activity at 10 uM in presence of ATP by radiometric kinase assay relative to control
Mus musculus [14] = test: In vivo inhibition of CHK1 in CRTac:Ncr-Fox1 mouse xenografted with human HT-29 cells assessed as reduction of phosphorylation of CHK1 on S317 at 50 to 100 mg/kg, po administered for 24 hrs by Western blotting analysis; format: functional, organism-based; details: dose 50-100 mg/kg; outline: as §1
[15] = target: Rho-associated protein kinase 2 (Homo sapiens) (UniProt O75116); test: Inhibition of human ROCK2 assessed as remaining activity at 10 uM in presence of ATP by radiometric kinase assay relative to control
[16] = target: MAP kinase-activated protein kinase 3 (Homo sapiens) (UniProt Q16644); test: Inhibition of human MAPKAP-K3 assessed as remaining activity at 10 uM in presence of ATP by radiometric kinase assay relative to control
[17] = target: Serine/threonine-protein kinase PAK 6 (Homo sapiens) (UniProt Q9NQU5); test: Inhibition of human PAK6 assessed as remaining activity at 10 uM in presence of ATP by radiometric kinase assay relative to control
[18] = Toxicity in Emu-Myc driven transgenic mouse transplant model of B-cell lymphoma assessed as reduction in weight of the mesenteric lymph nodes at 150 mg/kg, po administered for 9 days; format: organism-based; details: in vivo, 216 h, time 9 day
HT-29 = test: Induction of cell cycle arrest in human HT-29 cells assessed as accumulation of cells at S phase at 0.5 uM incubated for 24 hrs by BrdU and PI staining based flow cytometry analysis; format: functional
Outline: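 HT29 cells exposed for 24h, stained with bromodeoxyuridine and propidium iodide, and cell-cycle distribution measured by flow cytometry.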

[19] = AUC (0 to t) in BALB/C mouse spleen at 10 mg/kg, po by LC/MS-MS analysis; format: ADME, organism-based
[20] = target: Dual specificity mitogen-activated protein kinase kinase 1 (Homo sapiens) (UniProt Q02750); test: Inhibition of human MKK1 assessed as remaining activity at 10 uM in presence of ATP by radiometric kinase assay relative to control
[21] = Toxicity in CRTac:Ncr-Fox1 mouse xenografted with human Calu-6 cells assessed as body weight at 150 mg/kg, po administered for 3 days in presence of gemcitabine relative to control; format: organism-based; details: in vivo, 72 h, time 3 day
Mus musculus [22] = test: In vivo inhibition of CHK1 in CRTac:Ncr-Fox1 athymic mouse xenografted with human Calu-6 cells assessed as enhanced phosphorylation of CHK1 on S345 at 150 mg/kg, po in presence of gemcitabine and carboplatin by Western blotting analysis; format: functional, organism-based
Outline: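 Female CRTac:Ncr-Fox1(nu) athymic mice carried s.c. Calu6 xenografts. Tumors were taken 6h after the last inhibitor dose, lysed in CHAPS buffer, and immunoblotted with GAPDH as loading control.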

[23] = target: Maternal embryonic leucine zipper kinase (Homo sapiens) (UniProt Q14680); test: Inhibition of human MELK assessed as remaining activity at 10 uM in presence of ATP by radiometric kinase assay relative to control
Mus musculus [24] = test: In vivo inhibition of CHK1 in CRTac:Ncr-Fox1 athymic mouse xenografted with human Calu-6 cells assessed as inhibition of CHK1 phosphorylation on S296 at 150 mg/kg, po in presence of gemcitabine and carboplatin by ELISA analysis; format: functional, organism-based
[25] = target: NUAK family SNF1-like kinase 1 (Homo sapiens) (UniProt O60285); test: Inhibition of human NUAK1 assessed as remaining activity at 10 uM in presence of ATP by radiometric kinase assay relative to control
[26] = target: Tau-tubulin kinase 1 (Homo sapiens) (UniProt Q5TCY1); test: Inhibition of human TTBK1 assessed as remaining activity at 10 uM in presence of ATP by radiometric kinase assay relative to control

Chain of NUAK family SNF1-like kinase 1 (Homo sapiens) (O60285 whole entry): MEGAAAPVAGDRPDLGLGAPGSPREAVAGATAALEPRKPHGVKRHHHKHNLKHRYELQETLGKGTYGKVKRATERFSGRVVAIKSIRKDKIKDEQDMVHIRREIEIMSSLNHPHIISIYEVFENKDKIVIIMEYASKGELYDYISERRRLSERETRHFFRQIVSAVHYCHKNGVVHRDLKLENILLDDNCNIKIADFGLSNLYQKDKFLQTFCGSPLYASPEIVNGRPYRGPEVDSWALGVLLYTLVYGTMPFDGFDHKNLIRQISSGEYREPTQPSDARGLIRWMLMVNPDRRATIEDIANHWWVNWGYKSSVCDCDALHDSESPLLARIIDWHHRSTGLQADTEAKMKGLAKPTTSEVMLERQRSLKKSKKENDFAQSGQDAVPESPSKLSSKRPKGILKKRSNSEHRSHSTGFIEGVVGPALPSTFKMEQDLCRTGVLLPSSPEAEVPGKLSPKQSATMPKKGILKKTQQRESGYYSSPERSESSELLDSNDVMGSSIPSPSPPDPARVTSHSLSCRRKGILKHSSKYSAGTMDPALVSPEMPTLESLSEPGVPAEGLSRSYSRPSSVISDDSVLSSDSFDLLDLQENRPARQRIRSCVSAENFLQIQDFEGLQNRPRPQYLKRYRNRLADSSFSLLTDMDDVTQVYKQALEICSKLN
Chain of Homeodomain-interacting protein kinase 1 (Homo sapiens) (Q86Z02 whole entry, looked up): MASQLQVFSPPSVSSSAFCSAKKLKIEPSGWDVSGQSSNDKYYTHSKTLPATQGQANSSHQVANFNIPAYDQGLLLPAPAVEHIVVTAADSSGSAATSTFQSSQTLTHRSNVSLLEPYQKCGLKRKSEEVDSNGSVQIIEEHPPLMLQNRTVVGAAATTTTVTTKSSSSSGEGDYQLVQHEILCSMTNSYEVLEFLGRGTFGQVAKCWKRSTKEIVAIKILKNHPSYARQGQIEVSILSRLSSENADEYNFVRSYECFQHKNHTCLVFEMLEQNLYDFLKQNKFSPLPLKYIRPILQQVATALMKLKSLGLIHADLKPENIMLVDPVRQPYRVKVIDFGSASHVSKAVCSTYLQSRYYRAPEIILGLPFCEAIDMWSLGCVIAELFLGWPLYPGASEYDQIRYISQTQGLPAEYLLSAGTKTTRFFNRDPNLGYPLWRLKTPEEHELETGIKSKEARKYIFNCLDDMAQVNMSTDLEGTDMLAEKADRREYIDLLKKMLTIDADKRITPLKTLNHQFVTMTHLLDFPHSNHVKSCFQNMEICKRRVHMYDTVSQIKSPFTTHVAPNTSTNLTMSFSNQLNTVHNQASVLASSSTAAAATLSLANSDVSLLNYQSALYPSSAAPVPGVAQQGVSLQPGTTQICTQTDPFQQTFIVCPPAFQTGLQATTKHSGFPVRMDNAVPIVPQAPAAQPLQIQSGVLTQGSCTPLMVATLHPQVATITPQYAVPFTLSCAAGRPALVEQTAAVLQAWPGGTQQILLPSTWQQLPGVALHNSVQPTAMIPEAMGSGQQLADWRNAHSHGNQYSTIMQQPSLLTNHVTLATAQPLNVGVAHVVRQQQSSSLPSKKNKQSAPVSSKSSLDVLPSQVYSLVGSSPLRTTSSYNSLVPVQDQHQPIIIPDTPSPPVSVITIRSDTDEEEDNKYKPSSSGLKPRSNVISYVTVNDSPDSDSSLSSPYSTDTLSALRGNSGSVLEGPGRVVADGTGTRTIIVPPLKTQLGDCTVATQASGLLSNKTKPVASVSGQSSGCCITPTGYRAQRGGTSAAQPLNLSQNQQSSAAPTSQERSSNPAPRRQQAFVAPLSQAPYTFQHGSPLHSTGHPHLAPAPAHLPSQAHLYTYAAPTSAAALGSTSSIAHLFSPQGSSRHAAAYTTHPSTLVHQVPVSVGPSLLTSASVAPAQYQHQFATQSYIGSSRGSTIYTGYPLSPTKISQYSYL
Chain of Rho-associated protein kinase 2 (Homo sapiens) (O75116 whole entry, looked up): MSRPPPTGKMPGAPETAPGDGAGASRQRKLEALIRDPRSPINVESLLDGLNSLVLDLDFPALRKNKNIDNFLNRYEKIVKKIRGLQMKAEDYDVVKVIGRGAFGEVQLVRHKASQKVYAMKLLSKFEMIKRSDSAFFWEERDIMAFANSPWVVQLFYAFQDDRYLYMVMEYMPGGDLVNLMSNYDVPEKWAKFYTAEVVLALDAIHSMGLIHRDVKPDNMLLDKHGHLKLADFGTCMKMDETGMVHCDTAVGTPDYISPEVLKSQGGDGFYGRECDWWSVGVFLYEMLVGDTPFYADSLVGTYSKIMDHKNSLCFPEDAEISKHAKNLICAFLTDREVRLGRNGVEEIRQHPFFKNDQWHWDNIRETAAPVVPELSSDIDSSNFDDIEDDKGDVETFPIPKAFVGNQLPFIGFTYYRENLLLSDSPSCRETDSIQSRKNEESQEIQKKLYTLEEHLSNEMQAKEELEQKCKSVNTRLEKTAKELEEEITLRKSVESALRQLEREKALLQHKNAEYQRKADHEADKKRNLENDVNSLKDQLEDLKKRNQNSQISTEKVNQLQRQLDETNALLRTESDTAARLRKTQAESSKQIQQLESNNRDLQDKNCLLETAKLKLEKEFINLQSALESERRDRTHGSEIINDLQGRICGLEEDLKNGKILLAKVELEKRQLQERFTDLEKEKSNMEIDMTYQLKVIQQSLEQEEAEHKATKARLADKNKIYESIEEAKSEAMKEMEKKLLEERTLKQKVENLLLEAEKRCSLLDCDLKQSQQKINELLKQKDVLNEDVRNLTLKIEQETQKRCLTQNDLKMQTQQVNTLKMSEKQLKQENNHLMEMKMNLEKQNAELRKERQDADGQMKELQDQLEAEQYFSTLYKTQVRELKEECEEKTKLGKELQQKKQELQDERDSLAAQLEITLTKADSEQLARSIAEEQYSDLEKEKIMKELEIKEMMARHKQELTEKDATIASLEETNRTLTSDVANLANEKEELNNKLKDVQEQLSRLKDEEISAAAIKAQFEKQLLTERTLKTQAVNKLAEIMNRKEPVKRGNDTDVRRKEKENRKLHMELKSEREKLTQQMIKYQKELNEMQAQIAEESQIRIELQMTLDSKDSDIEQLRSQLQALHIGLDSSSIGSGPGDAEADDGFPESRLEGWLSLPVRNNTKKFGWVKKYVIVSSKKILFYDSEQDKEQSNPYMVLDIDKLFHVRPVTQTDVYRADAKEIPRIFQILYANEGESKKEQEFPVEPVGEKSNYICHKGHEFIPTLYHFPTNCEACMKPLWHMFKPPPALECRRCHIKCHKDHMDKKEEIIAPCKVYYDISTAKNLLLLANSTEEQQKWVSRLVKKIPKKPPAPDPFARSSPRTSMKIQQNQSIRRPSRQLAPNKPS
Chain of Serine/threonine-protein kinase pim-1 (Homo sapiens) (P11309 whole entry, looked up): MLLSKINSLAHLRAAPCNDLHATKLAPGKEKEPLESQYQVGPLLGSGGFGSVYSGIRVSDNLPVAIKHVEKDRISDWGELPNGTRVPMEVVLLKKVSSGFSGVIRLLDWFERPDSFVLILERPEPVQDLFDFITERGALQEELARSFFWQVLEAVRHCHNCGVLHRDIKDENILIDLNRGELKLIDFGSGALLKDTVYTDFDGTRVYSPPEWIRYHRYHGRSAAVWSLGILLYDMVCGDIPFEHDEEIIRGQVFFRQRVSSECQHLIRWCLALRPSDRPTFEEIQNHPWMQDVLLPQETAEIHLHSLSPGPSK
Chain of SRSF protein kinase 1 (Homo sapiens) (Q96SB4 whole entry): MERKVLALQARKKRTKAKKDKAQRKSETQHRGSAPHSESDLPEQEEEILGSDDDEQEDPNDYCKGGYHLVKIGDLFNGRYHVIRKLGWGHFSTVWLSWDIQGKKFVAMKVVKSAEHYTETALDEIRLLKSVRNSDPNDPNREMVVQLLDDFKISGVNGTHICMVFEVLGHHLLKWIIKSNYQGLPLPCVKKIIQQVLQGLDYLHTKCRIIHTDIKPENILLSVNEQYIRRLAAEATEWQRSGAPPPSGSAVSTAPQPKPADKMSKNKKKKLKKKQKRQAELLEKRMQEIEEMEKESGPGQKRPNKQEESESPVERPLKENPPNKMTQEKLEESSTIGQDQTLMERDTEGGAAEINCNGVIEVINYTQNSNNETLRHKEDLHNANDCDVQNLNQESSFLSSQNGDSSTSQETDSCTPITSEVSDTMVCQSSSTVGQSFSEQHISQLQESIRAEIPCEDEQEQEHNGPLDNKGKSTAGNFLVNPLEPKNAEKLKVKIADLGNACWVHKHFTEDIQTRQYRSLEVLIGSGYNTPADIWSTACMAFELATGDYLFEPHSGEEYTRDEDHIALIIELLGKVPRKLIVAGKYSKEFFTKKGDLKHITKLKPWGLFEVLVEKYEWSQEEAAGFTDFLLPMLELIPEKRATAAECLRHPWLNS
Chain of Maternal embryonic leucine zipper kinase (Homo sapiens) (Q14680 whole entry, looked up): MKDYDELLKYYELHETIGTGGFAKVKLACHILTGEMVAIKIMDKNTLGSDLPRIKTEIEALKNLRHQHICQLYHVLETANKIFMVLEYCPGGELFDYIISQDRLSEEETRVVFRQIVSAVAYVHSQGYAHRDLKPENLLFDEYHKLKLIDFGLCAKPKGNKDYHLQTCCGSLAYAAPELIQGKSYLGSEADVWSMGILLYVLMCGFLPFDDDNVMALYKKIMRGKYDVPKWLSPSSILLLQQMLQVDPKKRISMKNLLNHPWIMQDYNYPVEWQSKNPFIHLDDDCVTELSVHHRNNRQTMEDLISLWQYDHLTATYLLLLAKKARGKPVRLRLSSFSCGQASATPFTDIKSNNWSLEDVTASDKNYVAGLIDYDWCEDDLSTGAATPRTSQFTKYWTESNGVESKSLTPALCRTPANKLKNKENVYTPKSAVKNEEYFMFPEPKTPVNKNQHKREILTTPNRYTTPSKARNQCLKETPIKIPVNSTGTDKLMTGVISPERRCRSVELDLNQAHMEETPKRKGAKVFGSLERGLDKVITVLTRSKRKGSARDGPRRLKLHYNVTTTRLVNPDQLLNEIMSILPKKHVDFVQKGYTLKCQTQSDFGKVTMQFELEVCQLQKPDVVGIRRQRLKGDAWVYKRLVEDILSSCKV

inhibition [1]: 87%
Activity [2]: 41%
Activity [3]: 81%
Activity [4]: 82%
Activity [5]: 77%
Activity [8]: 77%
Cmax [9]: 30.1 µM
Tmax [10]: 4.98 min
Activity [11]: 56%
Activity [13]: 94%
Activity [15]: 95%
Activity [16]: 114%
Activity [17]: 77%
AUC(0-t) [19]: 222 µM·h
Activity [20]: 68%
Activity [23]: 37%
Activity [25]: 6%
Activity [26]: 82%
SMILES: N#Cc1cnc(Nc2cc(NC[C@H]3CNCCO3)c(C(F)(F)F)cn2)cn1 [SRA-737]
Activity [6]: 97.5%
Activity (Mus musculus [7]): Active
Activity [12]: Toxic
Activity (Mus musculus [14]): inactive
Activity [18]: Toxic
Activity (HT-29): Active
Activity [21]: 98%
Activity (Mus musculus [22]): Active
inhibition (Mus musculus [24]): Active
